Assay results taken from the RNAGym collection of RNA variant scans (doi:10.1126/science.aae0568).
Variants at the floor of the assay were thinned out.

B1: tRNA (parent)
chain: GUUCCGUUGGCGUAAUGGUAACGCGUCUCCCUCCUAAGGAGAAGACUGCGGGUUCGAGUCCCGUACGGAACG

Variants of: B1
Assay: yeast fitness relative to wild type (ratio to wild type); higher = fitter; tRNA-Arg(CCU), competitive growth, 37 C, YPD
Outline: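 Variants of the tRNA-Arg(CCU) gene were chemically synthesised with a 3% per-site mutation rate across 69 sites and placed at the native genomic locus in Saccharomyces cerevisiae. Six parallel replicates of the pooled strains were competed in YPD at 37°C for 24 hours, and gene amplicons from the start and end populations were read by 100-nucleotide paired-end sequencing. Darwinian fitness relative to wild type was derived from changes in genotype frequencies. Genotypes required ≥ 100 starting reads, and estimates < 0.5 were set to 0.5.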

GUUCCGUUGGCGUAAUGGUAAUGCAUCUCCCUCCUAAGGAGAGGACUGCGGGUACGAGUCCUGUACGGAACG [C22U G25A A43G U54A C62U] and GUUCCGUUGGCGUAAUGGUAACGCGUCUCACUCCUAAGGAGAAGUCUGAAGGUUCGAGUCCCUUACGGAUCG [C30A A45U C49A G50A G63U A70U] cannot be ordered by yeast fitness: ≤ 0.5 for the first, ≤ 0.5 for the second.

First: GUUCCGUUGGCGUAAUGGUAAUGCGUCUCCCUCCUACGGAGAAAACUGCGGGUUCGAGUCCCCUACGGAACG [C22U A37C G44A G63C]
Second: GGUCCGUUGGCGUAAUGGUAACGCGUCUCCCUCCUAAGGAGAAGAGUGUGGGUUCGAGUCCCGUACGGAACG [U2G C46G C49U]
The yeast fitness of the first is lower: ≤ 0.5 for the first, 0.669 for the second.

Compared with GUUCCGCUGGCGUAAUGGUCACGCGUCUCCCUCCUAAGGAGAAGACUGCGGGUUCGAGUCCCGUACGGCACG [U7C A20C A69C], GUUCCGUUGGCGUAAUGGUAACGCAUCUCCCUCCUAAGGAGAAGACUGUGGGUUUGCGUCCCGUACGGAACG [G25A C49U C55U A57C] is lower in yeast fitness: 0.615 for the first, ≤ 0.5 for the second.

Going from GAUCCGUUGGCGUAAUGGAAACGCGUUUCCCUCCUAAGGAGAAGACUGCGGGUUCGAGUCCCGUACAGAACG [U2A U19A C27U G67A] to GUUCAGUUGGCGUAAUGGUAACGCGUCUCCCUCCGAAGGAGAAGACUGCGGGUUCGAGUCCCGUACGGAACG [C5A U35G], the yeast fitness rises from ≤ 0.5 to 0.636.

First: GUUUCGUUGGCGUAAAGGUCACGCGUCUCCCUCCUAAGGAGAAGACUGCGGGUUCGAGUCCCGUACGGAACG [C4U U16A A20C]
Second: GUUCCGUUGGCGUAAUGGUAACGCGUCUACCCCCAAAGGAGAAGACUGCGGGUUCGAGUCCCGUACGGAACG [C29A U32C U35A]
The yeast fitness of the first is higher: 0.58 for the first, ≤ 0.5 for the second.

Going from GUUCCGUUGGCGUAAUGGUAACGCGUCUGCCUCCUAAGGAGAAGACUGCGGGUUCGAGUCCAGUACGGAACG [C29G C62A] to GUUCCGUUGGCGUAAUGGUAACGCGUCUCCCUACUAAGGAAAAGACUGCGGGUUCGAGUCCCGUACGGAACG [C33A G41A], the yeast fitness rises from 0.506 to 0.635.

Compared with GUUCCGUUGGCGUAAUGGUAACGCGUUUCCCUCCUAAGGAGACGACUGCGGGUUCGAGUCCCGUACGGAUCG [C27U A43C A70U], GUUCCGUUGGCGUUAUGGUGACGAGUCUCCUUUCUAUGGAGAAGACUACGGGUUCGAGUCCCGUACGGUACG [A14U A20G C24A C31U C33U A37U G48A A69U] is lower in yeast fitness: 0.749 for the first, ≤ 0.5 for the second.

First: GUUCCGUUGGCGUAAUGGUAACGCGUCUCCCUCCUAAGGAGUAGACUGCGGGUUCGAGCCCCGUACGGAACG [A42U U59C]
Second: GUUCCGUUGGCGUAAUGGUAACGCGUCUCCCUCCUAAGGAGAAGUCUGAGGCUUCAAGUCCCGUACGGAACG [A45U C49A G52C G56A]
The yeast fitness of the first is higher: 1.01 for the first, ≤ 0.5 for the second.

Going from GUUCCGUUGGCGUAAUGGGAAUGCGUCUCCUUCCUAAGGUGAAGACUGCGGGUUCGAGUCCCGUACGGUACG [U19G C22U C31U A40U A69U] to GUUUCGUUGGCGUAAUGGUUACGCGUCUCCCUCCUAAGGUGAAGACUGCGGGUUCGAGUCCCGUACGGAACG [C4U A20U A40U], the yeast fitness rises from 0.569 to 0.646.

Compared with GUACCGUUGGCGUAAUGGUAACGCGUCUCCCUCCUAAGGAGAAGACUGCGGGUUCGAGUCCCGCACGGAACG [U3A U64C], GUUCCGUUGGCGUAAUGGUAACGCGUCUCCCUCCUAAGGAGAAGACUGCGGGUUCGACACCCGUACCGAACG [G58C U59A G67C] is lower in yeast fitness: 1.01 for the first, 0.556 for the second.

Going from GUUCCGUUGGCGUAUUGGUAACGGGUCUCCCUCCUAAGGAGAAGGCUGCGGAUACGAGUCCCGUACGGAACG [A15U C24G A45G G52A U54A] to GAUCCGUUGGCGUAAUGGUUACGCGUCUCCCUCCUAAGGAGAAGACUGCGGGAUCGAGUACCGUACGGAACG [U2A A20U U53A C60A], the yeast fitness rises from ≤ 0.5 to 0.558.

Compared with GUUCCGUUGGCGUAAUGGUAUCGCGGCUCCCUCCUAAGGAGAAGACUGCCGGUUCGAGUCCCGUACGGAACG [A21U U26G G50C], GUUCCGUUGGCGUAAUGGUAACGCAUCUCCCACCUAAGGAGAAGACUGUGGGAUCGAGUCCCGUACGGAACG [G25A U32A C49U U53A] is lower in yeast fitness: 0.586 for the first, ≤ 0.5 for the second.

GGUCCGUUGGCGUAAUGGUAACGCGUCUCCCUCGUAAGGAGAAGACUGCGGGUUCGAGUCCCGUACUGAACG [U2G C34G G67U] and GUUCCGUUGGCGUAAUGGUAACGCGUCUCUCUCCUAAGGAGAAGACAGCGGGUUCGAGAUCGGUAUGGAACG [C30U U47A U59A C60U C62G C66U] cannot be ordered by yeast fitness: ≤ 0.5 for the first, ≤ 0.5 for the second.

GUUCCGUUGCCGUAAUGGUAACGCGUCUCCCCCCUAAGGAGCAGACUGCGGGUUCGAGUCCCGUACGGAACG [G10C U32C A42C] and GUUCCGUUGGCGUAAUGGUAACGCCUCUCCCUCCUAACGAGAAGACUCGGGGUUCGAGUCCCGUACGGAACG [G25C G38C G48C C49G] cannot be ordered by yeast fitness: ≤ 0.5 for the first, ≤ 0.5 for the second.

GUUCCGUUGGCGUAAUGGUAACGCGUCUCCCUCCUAACGAGGAGACUGCGGGUUCGAGUCCUGUACGGAACG [G38C A42G C62U] and GUUCCGUUGGCGUAAUGGUAAAGCGUCUCCCUCCUAAGGAGAAGACAGCGGGUUCAAGUUCCGUACGGAACG [C22A U47A G56A C60U] cannot be ordered by yeast fitness: ≤ 0.5 for the first, ≤ 0.5 for the second.

Compared with GUUCCGUUGGCGUAAUGGUAACGCGUCUCCAUCCUAUGGAGAAGACUGCGGGUUCGAGUCCCAUACCGAACG [C31A A37U G63A G67C], GUUUCGUUGGCGUAAUGCUAACGCGUCUCCCUCCUAAGGAGAAGACUGCGGGUUCGAGUCCCGUACGGAACG [C4U G18C] is higher in yeast fitness: ≤ 0.5 for the first, 0.651 for the second.

First: GUUCCGUUGGCGUAAUGGUAACGCGUCUCCCUCCUAAGGAAAAGACUGCGGGUUCGAGUCCCCUAAGGAACG [G41A G63C C66A]
Second: GUUCCGUUGGCGUAAUGGUAGCGCGUCUCCCUCCUAAGGAGCAGACUGCGGGUUCGAGUCCCGUACGGAUCG [A21G A42C A70U]
The yeast fitness of the first is lower: ≤ 0.5 for the first, 0.761 for the second.

First: GUUACGAUGGCGUAAUGGUAACGCGUCUCCCUCCUAAGGAGAAGACUGCGGGUUCGAGUCCCGUACGGAACG [C4A U7A]
Second: GUUCCGUUGGCGUAAUGGUAACCCGUCUCCCUCCUAAGGAGAAGACUGCGGGUUCGAGUCCCGUAUGGAACG [G23C C66U]
The yeast fitness of the first is lower: 0.679 for the first, 0.723 for the second.

Going from GUUCCGUUGGCGUAAUGGGAACGCGUCUCCCUCCUAAGGACAAGACUGCGGGUUCGAGUCCCGUACGGAACG [U19G G41C] to GUUCCCUUGGCGUAAUGGUAACGCGUCUCCCUCCUAAGGAGAAGCCUACGCGUUCGAGUCCCGUACGGAACG [G6C A45C G48A G51C], the yeast fitness falls from 0.622 to ≤ 0.5.
